The values below come from ChEMBL document CHEMBL1140171, “Synthesis and utilization of chiral alpha-methylated alpha-amino acids with a carboxyalkyl side chain in the design of novel Grb2-SH2 peptide inhibitors free of phosphotyrosine” (J Med Chem, 2008).

SMILES strings stand for the structures. Starred links: 1 amine or outer side, 2 acyl side, 3 side chain; linkers in the order of their positions; H or OH if unused. Positions of bridges follow the written chain, without caps; N, C: chain ends. Non-standard residues stand in square brackets, D forms with d. Residues, ends and D or L forms follow the SMILES beside them. *: point of attachment. Cys(CH2CO)(S-oxide,Ss) = O=C([C@H](C[S@+]([O-])CC(=O)[*:3])N[*:1])[*:2]; X1 = O=C(O)CCc1cc(C[C@H](N[*:1])C(=O)[*:2])ccc1O; Tyr(3-NH2) = Nc1cc(C[C@H](N)C(=O)O)ccc1O; X2 = C[C@](CCCC(=O)O)(N[*:1])C(=O)[*:2]; Gla = N[C@@H](CC(C(=O)O)C(=O)O)C(=O)O; Fmoc = O=C(OCC1c2ccccc2-c2ccccc21)*; αMehGlu = C[C@](N)(CCCC(=O)O)C(=O)O; αMeE = C[C@](N)(CCC(=O)O)C(=O)O; Aad = N[C@@H](CCCC(=O)O)C(=O)O; αMeD = C[C@](N)(CC(=O)O)C(=O)O; Ac6c = NC1(C(=O)O)CCCCC1; Ava = NCCCCC(=O)O A value given as a limit tells only on which side of the number the result lay.

Test [1] has as its target Growth factor receptor-bound protein 2 (Homo sapiens, UniProt P62993). As to the kind of experiment: Binding affinity to recombinant Grb2 SH2 domain by surface plasmon resonance analysis. In short, it runs like this: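 Competition SPR: inhibitor mixed with recombinant Grb2 SH2 protein, with equilibrium binding measured to immobilized biotinyl-DDPS-pY-VNVQ (SHC pTyr317 phosphopeptide) on a streptavidin SA chip. Run in pH 7.4 PBS with 0.01% P-20 surfactant. IC50 is the concentration giving half-maximal competition, as the mean of at least two independent experiments with standard deviation.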

The next test relates to MDA-MB-453. In words: Antiproliferative activity against human MDA-MB-453 cells expressing erbB-2 after 4 days by WST-8 assay. The following applies: MDA-MB-453, 96 h. It is filed as functional, cell-based. A digest of the protocol:
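MDA-MB-453 cells (erbB-2 overexpressing) seeded at (3-4) × 10^3 cells/well with a range of inhibitor concentrations, incubated 4 days. WST-8 added to 10% final, 2-3 h at 37 °C, absorbance read at 450 nm. IC50 is the concentration giving 50% growth inhibition, taken against untreated DMSO-control absorbance.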
Background: Tetrazolium dyes change colour on reduction, which living cells bring about.

Chain of Growth factor receptor-bound protein 2 (P62993 whole entry, the tested form may be a part): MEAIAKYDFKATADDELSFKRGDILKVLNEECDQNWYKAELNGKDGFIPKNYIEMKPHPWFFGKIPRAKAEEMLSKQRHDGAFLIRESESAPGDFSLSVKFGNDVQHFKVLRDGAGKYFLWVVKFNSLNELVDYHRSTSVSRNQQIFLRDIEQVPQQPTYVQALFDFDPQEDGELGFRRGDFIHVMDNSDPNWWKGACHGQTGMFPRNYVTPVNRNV

Take `CC(C)C[C@@H]1NC(=O)[C@H](CCCC(=O)O)NC(=O)C[S@@+]([O-])C[C@@H](C(N)=O)NC(=O)CCCCNC(=O)[C@H](CC(N)=O)NC(=O)[C@](C)(CCC(=O)O)NC(=O)[C@H](Cc2ccc(O)cc2)NC1=O`: the IC50 (as a rule, the concentration that gives 50% inhibition) in test [1] is 18 µM.

As to `CC(C)C[C@@H]1NC(=O)[C@H](CCCC(=O)O)NC(=O)C[S@@+]([O-])C[C@@H](C(N)=O)NC(=O)CCCCNC(=O)[C@H](CC(N)=O)NC(=O)[C@@](C)(CCC(=O)O)NC(=O)[C@H](Cc2ccc(O)cc2)NC1=O`, the 50% inhibitory concentration (IC50) in test [1] was 30.5 µM.

As for `C[C@@](CCC(=O)O)(NC(=O)[C@H](Cc1ccc(O)c(CCC(=O)O)c1)NC(=O)OCC1c2ccccc2-c2ccccc21)C(=O)N[C@@H](CC(N)=O)C(N)=O`, the IC50 in test [1] stood at 168 µM.

As to `CC(C)C[C@@H]1NC(=O)[C@H](CCCC(=O)O)NC(=O)CSC[C@@H](C(N)=O)NC(=O)CCCCNC(=O)[C@H](CC(N)=O)NC(=O)[C@@](C)(CCC(=O)O)NC(=O)[C@H](Cc2ccc(O)cc2)NC1=O`, the IC50 in test [1] came out at 60.5 µM.

Turning to `C[C@@](CCC(=O)O)(NC(=O)[C@@H](N)Cc1ccc(O)c(CCO)c1)C(=O)N[C@@H](CC(N)=O)C(N)=O`, the 50% inhibitory concentration (IC50) in test [1] was found to be 290 µM.

As for `CC(C)C[C@@H]1NC(=O)[C@H](CCCC(=O)O)NC(=O)CSC[C@@H](C(N)=O)NC(=O)CCCCNC(=O)[C@H](CC(N)=O)NC(=O)[C@](C)(CCC(=O)O)NC(=O)[C@H](Cc2ccc(O)cc2)NC1=O`, the 50% inhibitory concentration (IC50) in test [1] came out at 70 µM.

Turning to `CC(C)C[C@H](NC(=O)[C@H](CCCC(=O)O)NC(=O)OCC1c2ccccc2-c2ccccc21)C(=O)N[C@@H](Cc1ccc(O)c(N)c1)C(=O)NC1(C(=O)N[C@@H](CC(N)=O)C(N)=O)CCCCC1` (Fmoc-[Aad]L[Tyr(3-NH2)][Ac6c]N-NH2), the concentration for half-maximal inhibition (IC50) in test [1] was determined as 5.8 µM.

In the case of `CC(C)C[C@H](NC(=O)[C@H](CCCC(=O)O)NC(=O)OCC1c2ccccc2-c2ccccc21)C(=O)N[C@@H](Cc1ccc(O)c(CCC(=O)O)c1)C(=O)N[C@@](C)(CCC(=O)O)C(=O)N[C@@H](CC(N)=O)C(N)=O` (Fmoc-[Aad]L[X1][αMeE]N-NH2), the figures for the half-maximal inhibitory concentration (IC50) (with MDA-MB-453; in test [1]) were 14 µM and 5.6 µM, respectively.

As for `CC(C)C[C@H](NC(=O)[C@H](CC(C(=O)O)C(=O)O)NC(=O)OCC1c2ccccc2-c2ccccc21)C(=O)N[C@@H](Cc1ccc(O)c(N)c1)C(=O)NC1(C(=O)N[C@@H](CC(N)=O)C(N)=O)CCCCC1` (Fmoc-[Gla]L[Tyr(3-NH2)][Ac6c]N-NH2), the IC50 stood at 52 µM in the test with MDA-MB-453 and 2.5 µM in test [1].

Take `CC(C)C[C@H](NC(=O)[C@H](CC(C(=O)O)C(=O)O)NC(=O)OCC1c2ccccc2-c2ccccc21)C(=O)N[C@@H](Cc1ccc(O)c(N)c1)C(=O)N[C@@](C)(CCC(=O)O)C(=O)N[C@@H](CC(N)=O)C(N)=O` (Fmoc-[Gla]L[Tyr(3-NH2)][αMeE]N-NH2): the IC50 with MDA-MB-453 was determined as 55 µM; in test [1], 4.4 µM.

For `CC(C)C[C@H](NC(=O)[C@@](C)(CCCC(=O)O)NC(=O)OCC1c2ccccc2-c2ccccc21)C(=O)N[C@@H](Cc1ccc(O)cc1)C(=O)NC1(C(=O)N[C@@H](CC(N)=O)C(N)=O)CCCCC1` (Fmoc-[X2]LY[Ac6c]N-NH2), the IC50 in test [1] was above 1000 µM.

As to `CC(C)C[C@H](NC(=O)[C@@](C)(CCCC(=O)O)NC(=O)OCC1c2ccccc2-c2ccccc21)C(=O)N[C@@H](Cc1ccc(O)c(N)c1)C(=O)NC1(C(=O)N[C@@H](CC(N)=O)C(N)=O)CCCCC1` (Fmoc-[X2]L[Tyr(3-NH2)][Ac6c]N-NH2), in test [1], the 50% inhibitory concentration (IC50) was determined as 700 µM.

With `CC(C)C[C@H](NC(=O)[C@](C)(CCCC(=O)O)NC(=O)OCC1c2ccccc2-c2ccccc21)C(=O)N[C@@H](Cc1ccc(O)cc1)C(=O)NC1(C(=O)N[C@@H](CC(N)=O)C(N)=O)CCCCC1` (Fmoc-[αMehGlu]LY[Ac6c]N-NH2), in test [1], the IC50 amounted to 118 µM.

Consider `CC(C)C[C@H](NC(=O)[C@](C)(CCCC(=O)O)NC(=O)OCC1c2ccccc2-c2ccccc21)C(=O)N[C@@H](Cc1ccc(O)c(N)c1)C(=O)NC1(C(=O)N[C@@H](CC(N)=O)C(N)=O)CCCCC1` (Fmoc-[αMehGlu]L[Tyr(3-NH2)][Ac6c]N-NH2), for which the IC50 with MDA-MB-453 came out at 29 µM; in test [1], 3.9 µM.

For the compound `CC(C)C[C@H](NC(=O)[C@@H](N)CC(C(=O)O)C(=O)O)C(=O)N[C@@H](Cc1ccc(O)c(N)c1)C(=O)N[C@@](C)(CCC(=O)O)C(=O)N[C@@H](CC(N)=O)C(N)=O` (H-[Gla]L[Tyr(3-NH2)][αMeE]N-NH2), the IC50 in test [1] came out at 19 µM.

As to `CC(C)C[C@@H]1NC(=O)[C@H](CCCC(=O)O)NC(=O)C[S@@+]([O-])C[C@@H](C(N)=O)NC(=O)CCCCNC(=O)[C@H](CC(N)=O)NC(=O)C2(CCCCC2)NC(=O)[C@H](Cc2ccc(O)cc2)NC1=O` ([Aad]LY[Ac6c]N[Ava][Cys(CH2CO)(S-oxide,Ss)]-NH2; lactam N-7), in test [1], the half-inhibitory concentration (IC50) turned out to be 77 µM.

As to `CC(C)C[C@@H]1NC(=O)[C@H](CCCC(=O)O)NC(=O)C[S@@+]([O-])C[C@@H](C(N)=O)NC(=O)CCCCNC(=O)[C@H](CC(N)=O)NC(=O)[C@](C)(CC(=O)O)NC(=O)[C@H](Cc2ccc(O)cc2)NC1=O` ([Aad]LY[αMeD]N[Ava][Cys(CH2CO)(S-oxide,Ss)]-NH2; lactam N-7), the half-maximal inhibitory concentration (IC50) in test [1] was found to be 30.5 µM.

As for `CC(C)C[C@@H]1NC(=O)[C@H](CCCC(=O)O)NC(=O)C[S@@+]([O-])C[C@@H](C(N)=O)NC(=O)CCCCNC(=O)[C@H](CC(N)=O)NC(=O)[C@](C)(CCCC(=O)O)NC(=O)[C@H](Cc2ccc(O)cc2)NC1=O` ([Aad]LY[αMehGlu]N[Ava][Cys(CH2CO)(S-oxide,Ss)]-NH2; lactam N-7), the IC50 in test [1] was 17 µM.

Regarding `CC(C)C[C@@H]1NC(=O)[C@H](CCCC(=O)O)NC(=O)C[S@@+]([O-])C[C@@H](C(N)=O)NC(=O)CCCCNC(=O)[C@H](CC(N)=O)NC(=O)[C@](C)(CCC(=O)O)NC(=O)[C@H](Cc2ccc(O)c(N)c2)NC1=O` ([Aad]L[Tyr(3-NH2)][αMeE]N[Ava][Cys(CH2CO)(S-oxide,Ss)]-NH2; lactam N-7), the IC50 in test [1] is 8.1 µM.

On to `CC(C)C[C@@H]1NC(=O)[C@H](CC(C(=O)O)C(=O)O)NC(=O)C[S@@+]([O-])C[C@@H](C(N)=O)NC(=O)CCCCNC(=O)[C@H](CC(N)=O)NC(=O)[C@](C)(CCCC(=O)O)NC(=O)[C@H](Cc2ccc(O)c(N)c2)NC1=O` ([Gla]L[Tyr(3-NH2)][αMehGlu]N[Ava][Cys(CH2CO)(S-oxide,Ss)]-NH2; lactam N-7), for which the IC50 in the test with MDA-MB-453 came out at 12 µM; in test [1], 1.15 µM.

`CC(C)C[C@@H]1NC(=O)[C@H](CCCC(=O)O)NC(=O)CSC[C@@H](C(N)=O)NC(=O)CCCCNC(=O)[C@H](CC(N)=O)NC(=O)[C@](C)(CC(=O)O)NC(=O)[C@H](Cc2ccc(O)cc2)NC1=O` ({CH2CO}-[Aad]LY[αMeD]N[Ava]C-NH2; thioether N-7): in test [1], the IC50 was 108 µM.

Consider `CC(C)C[C@@H]1NC(=O)[C@H](CCCC(=O)O)NC(=O)CSC[C@@H](C(N)=O)NC(=O)CCCCNC(=O)[C@H](CC(N)=O)NC(=O)[C@](C)(CCCC(=O)O)NC(=O)[C@H](Cc2ccc(O)cc2)NC1=O` ({CH2CO}-[Aad]LY[αMehGlu]N[Ava]C-NH2; thioether N-7), for which the IC50 in test [1] was found to be 60.7 µM.

`CC(C)C[C@@H]1NC(=O)[C@H](CCCC(=O)O)NC(=O)CSC[C@@H](C(N)=O)NC(=O)CCCCNC(=O)[C@H](CC(N)=O)NC(=O)[C@](C)(CCC(=O)O)NC(=O)[C@H](Cc2ccc(O)c(N)c2)NC1=O` ({CH2CO}-[Aad]L[Tyr(3-NH2)][αMeE]N[Ava]C-NH2; thioether N-7): in test [1], the IC50 came out at 17 µM.

As for `CC(C)C[C@@H]1NC(=O)[C@H](CC(C(=O)O)C(=O)O)NC(=O)CSC[C@@H](C(N)=O)NC(=O)CCCCNC(=O)[C@H](CC(N)=O)NC(=O)[C@](C)(CCCC(=O)O)NC(=O)[C@H](Cc2ccc(O)c(N)c2)NC1=O` ({CH2CO}-[Gla]L[Tyr(3-NH2)][αMehGlu]N[Ava]C-NH2; thioether N-7), in test [1], the 50% inhibitory concentration (IC50) is 9.5 µM.
